Columns and labels:
Assay type in all cases: ADME, organism-based, Macaca mulatta
Hippocampus [1] = test: Biodistribution in rhesus monkey hippocampus at 150.3 MBq, iv after 0.75 mins; settings: in vivo, 45 s
How it was run: (§1)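 Single male rhesus monkey anesthetized with ketamine 10 mg/kg im, head fixed. Attenuation correction by 20 min 68Ge-68Ga transmission scan. [11C]-tracer in saline (pH 7.4) given iv, specific radioactivity 2.9 TBq/μmol at injection. Dynamic 3D PET emission scan over 90 min in frames of 0.5 to 5 min. MRI T1 images used to define VOIs. Uptake expressed as […].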

[2] = Biodistribution in rhesus monkey cerebellum at 150.3 MBq, iv after 0.75 mins; settings: in vivo, 45 s
How it was run: (§2)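 Male rhesus monkey under ketamine (10 mg/kg im) with head fixation. After a 20 min 68Ge-68Ga transmission scan, the [11C]-labelled tracer in saline (pH 7.4) was injected iv, at 2.9 TBq/μmol specific radioactivity at injection. A dynamic 3D PET scan followed over 90 min (6×0.5, 7×1, 20×2, 8×5 min frames). Regions were defined on T1-weighted 1.5 T MRI, and uptake is given as %ID/mL.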

[3] = Biodistribution in rhesus monkey cingulate cortex at 150.3 MBq, iv after 1.25 mins; settings: in vivo, 75 s; how it was run: as §2
Striatum [4] = test: Biodistribution in rhesus monkey striatum at 150.3 MBq, iv after 1.25 mins; settings: in vivo, 75 s
Striatum [5] = test: Biodistribution in rhesus monkey striatum at 150.3 MBq, iv after 2.25 mins; settings: in vivo, 135 s
[6] = Biodistribution in rhesus monkey occipital lobe at 150.3 MBq, iv after 2.25 mins; settings: in vivo, 135 s
How it was run: (§3)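 Male rhesus monkey under ketamine 10 mg/kg im, head fixed; 20 min 68Ge-68Ga transmission scan, then 90 min dynamic 3D PET (6×0.5, 7×1, 20×2, 8×5 min frames) after iv [11C]-labelled tracer in saline, specific radioactivity about 2.9 TBq/μmol at injection. Regions defined on T1-weighted MRI; uptake expressed as % injected dose per mL.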

[7] = Biodistribution in rhesus monkey retina at 150.3 MBq, iv after 2.25 mins; settings: in vivo, 135 s
Hippocampus [8] = test: Biodistribution in rhesus monkey hippocampus at 150.3 MBq, iv after 3.5 mins; settings: in vivo; how it was run: as §3
[9] = Biodistribution in rhesus monkey retina at 150.3 MBq, iv after 3.5 mins; settings: in vivo
[10] = Biodistribution in rhesus monkey entorhinal cortex at 150.3 MBq, iv after 4.5 mins; settings: in vivo, 0.075 h; how it was run: as §1
[11] = Biodistribution in rhesus monkey occipital lobe at 150.3 MBq, iv after 5.5 mins; settings: in vivo
Hippocampus [12] = test: Biodistribution in rhesus monkey hippocampus at 150.3 MBq, iv after 6.5 mins; settings: in vivo; how it was run: as §3
[13] = Biodistribution in rhesus monkey cerebellum at 150.3 MBq, iv after 6.5 mins; settings: in vivo; how it was run: as §2
Hippocampus [14] = test: Biodistribution in rhesus monkey hippocampus at 150.3 MBq, iv after 9.5 mins; settings: in vivo; how it was run: as §3
[15] = Biodistribution in rhesus monkey cingulate cortex at 150.3 MBq, iv after 15 mins; settings: in vivo, 0.25 h; how it was run: as §2
[16] = Biodistribution in rhesus monkey entorhinal cortex at 150.3 MBq, iv after 15 mins; settings: in vivo, 0.25 h; how it was run: as §1
[17] = Biodistribution in rhesus monkey cerebellum at 150.3 MBq, iv after 15 mins; settings: in vivo, 0.25 h; how it was run: as §2
[18] = Biodistribution in rhesus monkey cingulate cortex at 150.3 MBq, iv after 23 mins; settings: in vivo; how it was run: as §2
[19] = Biodistribution in rhesus monkey occipital lobe at 150.3 MBq, iv after 23 mins; settings: in vivo; how it was run: as §3
Hippocampus [20] = test: Biodistribution in rhesus monkey hippocampus at 150.3 MBq, iv after 25 mins; settings: in vivo; how it was run: as §1
Striatum [21] = test: Biodistribution in rhesus monkey striatum at 150.3 MBq, iv after 25 mins; settings: in vivo
[22] = Biodistribution in rhesus monkey cingulate cortex at 150.3 MBq, iv after 27 mins; settings: in vivo, 0.45 h; how it was run: as §2
[23] = Biodistribution in rhesus monkey cingulate cortex at 150.3 MBq, iv after 29 mins; settings: in vivo; how it was run: as §2
Hippocampus [24] = test: Biodistribution in rhesus monkey hippocampus at 150.3 MBq, iv after 31 mins; settings: in vivo; how it was run: as §3
[25] = Biodistribution in rhesus monkey cerebellum at 150.3 MBq, iv after 31 mins; settings: in vivo; how it was run: as §2
Hippocampus [26] = test: Biodistribution in rhesus monkey hippocampus at 150.3 MBq, iv after 33 mins; settings: in vivo, 0.55 h; how it was run: as §3
[27] = Biodistribution in rhesus monkey entorhinal cortex at 150.3 MBq, iv after 33 mins; settings: in vivo, 0.55 h; how it was run: as §1
Striatum [28] = test: Biodistribution in rhesus monkey striatum at 150.3 MBq, iv after 33 mins; settings: in vivo, 0.55 h
[29] = Biodistribution in rhesus monkey cerebellum at 150.3 MBq, iv after 35 mins; settings: in vivo; how it was run: as §2
Striatum [30] = test: Biodistribution in rhesus monkey striatum at 150.3 MBq, iv after 37 mins; settings: in vivo
Hippocampus [31] = test: Biodistribution in rhesus monkey hippocampus at 150.3 MBq, iv after 39 mins; settings: in vivo, 0.65 h; how it was run: as §3
[32] = Biodistribution in rhesus monkey cerebellum at 150.3 MBq, iv after 39 mins; settings: in vivo, 0.65 h; how it was run: as §2
[33] = Biodistribution in rhesus monkey occipital lobe at 150.3 MBq, iv after 39 mins; settings: in vivo, 0.65 h; how it was run: as §3
[34] = Biodistribution in rhesus monkey entorhinal cortex at 150.3 MBq, iv after 41 mins; settings: in vivo; how it was run: as §1
[35] = Biodistribution in rhesus monkey cerebellum at 150.3 MBq, iv after 41 mins; settings: in vivo; how it was run: as §2
Striatum [36] = test: Biodistribution in rhesus monkey striatum at 150.3 MBq, iv after 43 mins; settings: in vivo
[37] = Biodistribution in rhesus monkey cingulate cortex at 150.3 MBq, iv after 49 mins; settings: in vivo; how it was run: as §1
[38] = Biodistribution in rhesus monkey entorhinal cortex at 150.3 MBq, iv after 62.5 mins; settings: in vivo; how it was run: as §1
[39] = Biodistribution in rhesus monkey retina at 150.3 MBq, iv after 77.5 mins; settings: in vivo
[40] = Biodistribution in rhesus monkey occipital lobe at 150.3 MBq, iv after 82.5 mins; settings: in vivo, 1.375 h
[41] = Biodistribution in rhesus monkey retina at 150.3 MBq, iv after 82.5 mins; settings: in vivo, 1.375 h
Hippocampus [42] = test: Biodistribution in rhesus monkey hippocampus at 150.3 MBq, iv after 87.5 mins; settings: in vivo; how it was run: as §3
[43] = Biodistribution in rhesus monkey entorhinal cortex at 150.3 MBq, iv after 87.5 mins; settings: in vivo; how it was run: as §1
[44] = Biodistribution in rhesus monkey entorhinal cortex at 150.3 MBq, iv after 2.75 mins; settings: in vivo, 165 s; how it was run: as §1
[45] = Biodistribution in rhesus monkey cingulate cortex at 150.3 MBq, iv after 8.5 mins; settings: in vivo; how it was run: as §1
Striatum [46] = test: Biodistribution in rhesus monkey striatum at 150.3 MBq, iv after 8.5 mins; settings: in vivo
[47] = Biodistribution in rhesus monkey entorhinal cortex at 150.3 MBq, iv after 52.5 mins; settings: in vivo, 0.875 h; how it was run: as §1
Hippocampus [48] = test: Biodistribution in rhesus monkey hippocampus at 150.3 MBq, iv after 72.5 mins; settings: in vivo; how it was run: as §3
Striatum [49] = test: Biodistribution in rhesus monkey striatum at 150.3 MBq, iv after 72.5 mins; settings: in vivo

Drug uptake (Hippocampus [1]): 57.7053 kBq/ml
Drug uptake [2]: 56.67 kBq/ml
Drug uptake [3]: 60.79 kBq/ml
Drug uptake (Striatum [4]): 60.2 kBq/ml
Drug uptake (Striatum [5]): 51.53 kBq/ml
Drug uptake [6]: 44.53 kBq/ml
Drug uptake [7]: 36.9 kBq/ml
Drug uptake (Hippocampus [8]): 43.93 kBq/ml
Drug uptake [9]: 39.59 kBq/ml
Drug uptake [10]: 33.7 kBq/ml
Drug uptake [11]: 32.15 kBq/ml
Drug uptake (Hippocampus [12]): 37.33 kBq/ml
Drug uptake [13]: 31.35 kBq/ml
Drug uptake (Hippocampus [14]): 30.28 kBq/ml
Drug uptake [15]: 20.1 kBq/ml
Drug uptake [16]: 22.26 kBq/ml
Drug uptake [17]: 19.28 kBq/ml
Drug uptake [18]: 17.4 kBq/ml
Drug uptake [19]: 15.16 kBq/ml
Drug uptake (Hippocampus [20]): 16.72 kBq/ml
Drug uptake (Striatum [21]): 17.99 kBq/ml
Drug uptake [22]: 15.6843 kBq/ml
Drug uptake [23]: 15.04 kBq/ml
Drug uptake (Hippocampus [24]): 14.91 kBq/ml
Drug uptake [25]: 13.26 kBq/ml
Drug uptake (Hippocampus [26]): 13.18 kBq/ml
Drug uptake [27]: 16.29 kBq/ml
Drug uptake (Striatum [28]): 14.6624 kBq/ml
Drug uptake [29]: 11.95 kBq/ml
Drug uptake (Striatum [30]): 12.6 kBq/ml
Drug uptake (Hippocampus [31]): 12.1253 kBq/ml
Drug uptake [32]: 10.98 kBq/ml
Drug uptake [33]: 9.974 kBq/ml
Drug uptake [34]: 11.877 kBq/ml
Drug uptake [35]: 10.86 kBq/ml
Drug uptake (Striatum [36]): 11.39 kBq/ml
Drug uptake [37]: 10.6 kBq/ml
Drug uptake [38]: 10.43 kBq/ml
Drug uptake [39]: 50.63 kBq/ml
Drug uptake [40]: 8.356 kBq/ml
Drug uptake [41]: 52.3 kBq/ml
Drug uptake (Hippocampus [42]): 8.159 kBq/ml
Drug uptake [43]: 10.53 kBq/ml
Drug uptake [44]: 41.01 kBq/ml
Drug uptake [45]: 30.4104 kBq/ml
Drug uptake (Striatum [46]): 31.7 kBq/ml
Drug uptake [47]: 9.01 kBq/ml
Drug uptake (Hippocampus [48]): 8.523 kBq/ml
Drug uptake (Striatum [49]): 9.016 kBq/ml
SMILES: [11CH3]Oc1cccc(C(=O)NCCN2CCN(c3ncccc3C#N)CC2)c1

— ChEMBL document CHEMBL1268908, “Design, synthesis, radiolabeling, and in vivo evaluation of carbon-11 labeled N-[2-[4-(3-cyanopyridin-2-yl)piperazin-1-yl]ethyl]-3-methoxybenzamide, a potential positron emission tomography tracer for the dopamine D(4) receptors” (J Med Chem, 2010)
